Reference: ChEMBL document CHEMBL3875200, “Bivalent SIRT1 inhibitors” (Bioorg Med Chem Lett, 2017)
Active and inactive are the calls of the source. The calls are words filed in the database; no cut-off is given here.

Experiments:
[1] = target: T1, NAD-dependent protein deacetylase sirtuin-1 (Homo sapiens, UniProt Q96EB6); assay: Inhibition of recombinant human His6/GST-tagged SIRT1 expressed in Escherichia coli assessed as reduction in H2N-HK-[Nepsilon-acetyl-lysine]-LM-COOH deacetylation measured after 10 mins in presence of beta-NAD+ by RP-HPLC assay
T1 sequence (Q96EB6 whole entry): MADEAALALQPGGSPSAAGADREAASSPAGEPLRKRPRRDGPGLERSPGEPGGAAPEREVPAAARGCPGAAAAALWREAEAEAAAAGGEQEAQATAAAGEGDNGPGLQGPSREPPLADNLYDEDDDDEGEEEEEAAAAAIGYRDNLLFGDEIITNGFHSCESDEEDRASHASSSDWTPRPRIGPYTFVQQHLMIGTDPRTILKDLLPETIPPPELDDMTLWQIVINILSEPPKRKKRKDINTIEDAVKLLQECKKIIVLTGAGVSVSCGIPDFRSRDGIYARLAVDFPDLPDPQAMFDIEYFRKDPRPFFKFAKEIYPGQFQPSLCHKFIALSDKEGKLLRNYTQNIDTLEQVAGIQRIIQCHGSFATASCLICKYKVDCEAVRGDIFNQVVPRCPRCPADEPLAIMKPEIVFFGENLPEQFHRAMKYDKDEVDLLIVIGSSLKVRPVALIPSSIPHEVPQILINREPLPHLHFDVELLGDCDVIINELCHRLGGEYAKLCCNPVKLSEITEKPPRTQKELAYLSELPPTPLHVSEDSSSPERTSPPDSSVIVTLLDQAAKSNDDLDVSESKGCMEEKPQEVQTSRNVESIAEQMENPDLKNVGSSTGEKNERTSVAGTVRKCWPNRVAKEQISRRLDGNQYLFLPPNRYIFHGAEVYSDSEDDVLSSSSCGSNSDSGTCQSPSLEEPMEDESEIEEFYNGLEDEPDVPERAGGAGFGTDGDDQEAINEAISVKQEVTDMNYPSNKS

[2] = Aqueous solubility of the compound; type: physicochemical; conditions: buffer
[3] = target: T2, NAD-dependent protein deacetylase sirtuin-2 (Homo sapiens, UniProt Q8IXJ6); assay: Inhibition of recombinant human His6-tagged SIRT2 (2 to 389 residues) expressed in Escherichia coli assessed as inhibition of H2N-HK-[epsilonN-acetyl-lysine]-LM-COOH deacetylation measured after 12 mins in presence of beta-NAD+ by RP-HPLC analysis
T2 sequence (Q8IXJ6 whole entry): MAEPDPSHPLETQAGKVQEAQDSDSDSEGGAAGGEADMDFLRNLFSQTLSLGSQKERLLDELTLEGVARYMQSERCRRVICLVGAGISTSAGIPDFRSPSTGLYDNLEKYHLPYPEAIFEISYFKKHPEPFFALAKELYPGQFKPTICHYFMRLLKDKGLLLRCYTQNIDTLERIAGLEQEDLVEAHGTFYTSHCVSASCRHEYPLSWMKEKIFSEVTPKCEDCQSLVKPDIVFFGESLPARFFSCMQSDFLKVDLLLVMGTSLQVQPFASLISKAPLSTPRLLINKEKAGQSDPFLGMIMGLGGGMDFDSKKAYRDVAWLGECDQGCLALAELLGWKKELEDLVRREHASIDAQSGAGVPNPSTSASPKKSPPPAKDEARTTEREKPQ

[4] = species: Homo sapiens; assay: Selectivity ratio of IC50 for recombinant human His6/GST-tagged SIRT1 expressed in Escherichia coli to IC50 for recombinant human His6-tagged SIRT2 (2 to 389 residues) expressed in Escherichia coli
[5] = target: T3, NAD-dependent protein deacetylase sirtuin-3, mitochondrial (Homo sapiens, UniProt Q9NTG7); assay: Inhibition of recombinant human His6-tagged SIRT3 (101 to 399 residues) expressed in Escherichia coli assessed as inhibition of H2N-HK-[epsilonN-acetyl-lysine]-LM-COOH deacetylation measured after 10 mins in presence of beta-NAD+ by reversed-phase C18 HPLC analysis
T3 sequence (Q9NTG7 whole entry): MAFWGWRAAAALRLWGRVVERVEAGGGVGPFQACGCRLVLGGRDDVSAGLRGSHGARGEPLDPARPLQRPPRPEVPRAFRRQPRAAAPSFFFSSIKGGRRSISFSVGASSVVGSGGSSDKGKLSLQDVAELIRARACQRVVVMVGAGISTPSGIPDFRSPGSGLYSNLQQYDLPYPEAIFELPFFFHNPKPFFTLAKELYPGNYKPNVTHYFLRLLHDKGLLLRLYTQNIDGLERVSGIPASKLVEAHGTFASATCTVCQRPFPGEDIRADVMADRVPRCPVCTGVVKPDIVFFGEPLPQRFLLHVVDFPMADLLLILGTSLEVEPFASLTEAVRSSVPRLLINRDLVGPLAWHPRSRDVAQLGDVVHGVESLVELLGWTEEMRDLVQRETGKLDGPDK

[6] = species: Homo sapiens; assay: Selectivity ratio of IC50 for recombinant human His6/GST-tagged SIRT1 expressed in Escherichia coli to IC50 for recombinant human His6-tagged SIRT3 (101 to 399 residues) expressed in Escherichia coli
[7] = target: T4, NAD-dependent protein deacetylase sirtuin-1 (Homo sapiens) (UniProt Q96EB6); assay: (§1) Non-competitive inhibition of recombinant human His6/GST-tagged SIRT1 expressed in Escherichia coli assessed as deacetylation of H2N-HK-[epsilonN-acetyl-lysine]-LM-COOH at 4 to 8.5 uM measured after 10 mins in presence of varying beta-NAD+ and constant substrate concentration by Lineweaver-Burk plot analysis
T4 sequence (whole entry): T1 sequence (Q96EB6 whole entry)
Method in brief: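 β-NAD⁺ was the varied co-substrate. An uncompetitive-intercept inhibition constant (Kii) and the apparent Km for β-NAD⁺ were derived from the kinetic data.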

[8] = target: T4, NAD-dependent protein deacetylase sirtuin-1 (Homo sapiens); assay: as §1, with “Competitive” for “Non-competitive”, “constant” for “varying”, “varying” for “constant”
Method in brief: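 Inhibitor tested against varied acetyl-lysine peptide substrate H2N-HK-(Nε-acetyl-lysine)-LM-COOH. A competitive inhibition constant (Kis) and the apparent Km for this peptide were derived from the kinetic data.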

[9] = target: T4, NAD-dependent protein deacetylase sirtuin-1 (Homo sapiens); assay: Reversible inhibition of recombinant human His6/GST-tagged SIRT1 expressed in Escherichia coli assessed as inhibition of H2N-HK-[epsilonN-acetyl-lysine]-LM-COOH deacetylation measured after 10 mins in presence of beta-NAD+ by Dixon plot analysis

Row | Structure (SMILES) | IC50 [1] [µM] | also measured
1 | CC(=O)NCCCC[C@H](NC(=O)[C@H](CCCCNC(=O)CSc1nnc(/C=C/c2ccccc2)[nH]1)NC(=O)[C@H](CCCCNC(C)=O)NC(C)=O)C(N)=O | 150 | 
2 | CC(=O)NCCCC[C@H](NC(=O)[C@H](CCCCNC(=O)CCCCCSc1ccc2ccccc2c1)NC(=O)[C@H](CCCCNC(C)=O)NC(C)=O)C(N)=O | 14.6 | 
3 | CC(=O)NCCCC[C@H](NC(=O)[C@H](CCCCNC(=O)CCCCCCCSc1nc2ccccc2s1)NC(=O)[C@H](CCCCNC(C)=O)NC(C)=O)C(N)=O | 5.3 | solubility [2]: Insoluble
4 | CC(=O)NCCCC[C@H](NC(=O)[C@H](CCCCNC(=O)CSc1ncc(-c2ccccc2)s1)NC(=O)[C@H](CCCCNC(C)=O)NC(C)=O)C(N)=O | 18 | 
5 | CC(=O)NCCCC[C@H](NC(=O)[C@H](CCCCNC(=O)CCCCCSc1nc2ccccc2o1)NC(=O)[C@H](CCCCNC(C)=O)NC(C)=O)C(N)=O | 133 | 
6 | CC(=O)NCCCC[C@H](NC(=O)[C@H](CCCCNC(=O)CCCCCSc1cccc2ccccc12)NC(=O)[C@H](CCCCNC(C)=O)NC(C)=O)C(N)=O | 14.6 | 
7 | CC(=O)NCCCC[C@H](NC(=O)[C@H](CCCCNC(=O)CCCCCSc1nc2ccccc2s1)NC(=O)[C@H](CCCCNC(C)=O)NC(C)=O)C(N)=O | 12.4 | IC50 [3]: > 200 µM; Ratio IC50 [4]: > 16; IC50 [5]: > 1000 µM; Ratio IC50 [6]: > 81; inhibition [7]: Active; inhibition [8]: Active
8 | CC(=O)NCCCC[C@H](NC(=O)[C@H](CCCCNC(=O)CSc1nc2ccccc2s1)NC(=O)[C@H](CCCCNC(C)=O)NC(C)=O)C(N)=O | 77.5 | 
9 | CC(=O)NCCCC[C@H](NC(=O)[C@H](CCCCNC(=O)CCCCCCCSc1nc2c(N)ncnc2[nH]1)NC(=O)[C@H](CCCCNC(C)=O)NC(C)=O)C(N)=O | 45.8 | 
10 | CC(=O)NCCCC[C@H](NC(=O)[C@H](CCCCNC(=O)CI)NC(=O)[C@H](CCCCNC(C)=O)NC(C)=O)C(N)=O | 39.3 | IC50 [3]: 22.2 µM; inhibition [9]: Active
11 | CC(=O)NCCCC[C@H](NC(=O)[C@H](CCCCNC(=O)CNC(=O)CNC(=O)CSc1nc2ccccc2s1)NC(=O)[C@H](CCCCNC(C)=O)NC(C)=O)C(N)=O | 116 | 
12 | CC(=O)NCCCC[C@H](NC(=O)[C@H](CCCCNC(=O)CCCSc1nc2ccccc2s1)NC(=O)[C@H](CCCCNC(C)=O)NC(C)=O)C(N)=O | 27 | 
13 | CC(=O)NCCCC[C@H](NC(=O)[C@H](CCCCNC(=O)CCCCCSc1nc2ccccc2[nH]1)NC(=O)[C@H](CCCCNC(C)=O)NC(C)=O)C(N)=O | 187 | 
14 | CC(=O)NCCCC[C@H](NC(=O)[C@H](CCCCNC(=O)CCCCCSc1ncc(-c2ccccc2)s1)NC(=O)[C@H](CCCCNC(C)=O)NC(C)=O)C(N)=O | 15.4 | 
15 | CC(=O)NCCCC[C@H](NC(=O)[C@H](CCCCNC(=O)CNC(=O)CI)NC(=O)[C@H](CCCCNC(C)=O)NC(C)=O)C(N)=O | > 200 | inhibition [9]: Active
16 | CC(=O)NCCCC[C@H](NC(=O)[C@H](CCCCNC(=O)CCCCCSCc1ccccc1)NC(=O)[C@H](CCCCNC(C)=O)NC(C)=O)C(N)=O | 57.7 | 
17 | CC(=O)NCCCC[C@H](NC(=O)[C@H](CCCCNC(=O)CSCc1ccccc1)NC(=O)[C@H](CCCCNC(C)=O)NC(C)=O)C(N)=O | 171 | 
18 | CC(=O)NCCCC[C@H](NC(=O)[C@H](CCCCNC(=O)CCCCCCSc1nc2ccccc2s1)NC(=O)[C@H](CCCCNC(C)=O)NC(C)=O)C(N)=O | 30 | 
19 | CC(=O)NCCCC[C@H](NC(=O)[C@H](CCCCNC(=O)CCCCCSc1nc2c(N)ncnc2[nH]1)NC(=O)[C@H](CCCCNC(C)=O)NC(C)=O)C(N)=O | > 900 | 
